PKA-R1A activ: PKA-R1A complex activation | activation, % at 11.4 µM | PKA-R1A dissociation, Cy5-IP20 fluorescence polarization; scaled: DMSO 0%, 113 µM cGMP 100% | AID 504707 | P00514+P68181 | actives 0.083% (n = 340,000);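 active means percent activation above the mean of all tested compounds plus 3 SD, cut at about 19% in these data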;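 further: higher means more PKAc released from R1A so a rise in polarization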
IMP-1 inhibitor: blocks Pseudomonas aeruginosa IMP-1 metallo-beta-lactamase | purified IMP-1, nitrocefin hydrolysis, epi-absorbance fluorescence | inhibition, % at 5.6 µM | actives 0.45% (n = 290,000);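 active means inhibition above the mean plus 3 SD of all compounds in the same screening run, cut at about 4.5% in these data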
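assay system = purified recombinant IMP-1 metallo-beta-lactamase enzyme | schedule = 15 min preincubation plus 25 min reaction at 25 °C | signal = Epi-absorbance fluorescence, 480 nm excitation, 530 nm emission | read-out basis = percent inhibition from optical density relative to buffer-blank wells | controls = IMP-1 with DMSO as 0%, enzyme-free DMSO as 100%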
PKA-R2B act: activators of human PKA-R2B complex; activation, % at 11.4 µM; P22694+P31323; PKA-R2B holoenzyme dissociation, Cy5-IP20 fluorescence polarization; R2B truncated from residue 108, S112A mutant; 0% DMSO only, 100% 113 µM cGMP; actives 0.079% (n = 340,000);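 active means activation above a cutoff set at the mean over all compounds plus 3 SD, cut at about 18% in these data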;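 further: higher means more holoenzyme dissociation and a rise in polarization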
Target sequence (P31323 whole entry, looked up, other chains not shown, the tested form may be a part): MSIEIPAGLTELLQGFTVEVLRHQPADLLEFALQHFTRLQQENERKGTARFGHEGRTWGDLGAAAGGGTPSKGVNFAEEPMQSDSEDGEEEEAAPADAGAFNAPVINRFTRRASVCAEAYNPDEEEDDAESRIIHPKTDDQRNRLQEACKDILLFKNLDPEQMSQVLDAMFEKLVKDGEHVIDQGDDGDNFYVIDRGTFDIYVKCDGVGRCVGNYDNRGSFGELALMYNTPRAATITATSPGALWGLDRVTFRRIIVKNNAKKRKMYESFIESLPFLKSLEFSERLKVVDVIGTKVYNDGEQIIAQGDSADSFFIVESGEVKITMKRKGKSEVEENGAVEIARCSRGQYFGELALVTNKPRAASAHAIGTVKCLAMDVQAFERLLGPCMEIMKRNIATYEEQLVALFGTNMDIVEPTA
MsrA act: bovine methionine sulfoxide reductase A activation; actives 0.3% (n = 360,000); activation, % at 10.6 µM; purified bovine MsrA, absorbance read-out; in the data active means activation above about 7.5%
VIM-2 inh: inhibitors of Pseudomonas aeruginosa VIM-2 metallo-beta-lactamase. purified VIM-2, nitrocefin hydrolysis, epi-absorbance fluorescence. inhibition, % at 5.6 µM. actives 0.89% (n = 290,000). AID 1527;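 active means inhibition above the mean of all tested compounds plus 3 SD, cutoff set per screening run, cut at about 7.5% in these data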;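 further: red hydrolysis product quenches plate fluorescence so inhibitors raise well fluorescence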
MsrA inhibitor: inhibits bovine methionine sulfoxide reductase A; purified bovine MsrA, absorbance read-out; inhibition, % at 15.5 µM; actives 0.75% (n = 360,000); AID 651718; in the data active means inhibition above about 4.5%
MsrA act confirm: bovine methionine sulfoxide reductase A activation confirmed. actives 12% (n = 1,000). activation, % at 10.6 µM. purified bovine MsrA, absorbance read-out. shares compounds with MsrA act; in the data active means activation above about 4%;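 further: enzyme coupled to thioredoxin and thioredoxin reductase with NADPH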
Large screens that a line does not name were inactive (follow-up assays come after a bar, where shown). This is a sample that favours compounds with a hit; in the whole collection about 2.1% have one here.

CN1/C(=C\C(=S)Nc2ccccc2)C(C)(C)c2ccccc21	MsrA act 9.0 | MsrA act confirm inactive
O=C1c2ccccc2C(=O)c2c1ncn2-c1ccccc1	none
CCCn1c(Cc2ccccc2)n[nH]c1=S	none
Cc1cc(Br)ccc1NC(=O)CN(C)C(=O)c1ccccc1OCc1c(C)noc1C	none (no result: IMP-1 inhibitor, VIM-2 inh)
COC(=O)CCS(=O)(=O)c1cc(Cl)ccc1Cl	MsrA act 8.3 | MsrA act confirm inactive
Cc1oc2c(c1C(=O)O)C(=O)c1ccccc1C2=O	MsrA act 8.4 | MsrA act confirm inactive
CCOC(=O)c1ccc(-n2ccnc2)c(NC(=O)c2ccc(Cl)cc2)c1	MsrA act 8.1 | MsrA act confirm inactive
Cc1nn(-c2ccc(C(=O)NCC(c3ccco3)N3CCCC3)cc2)c(C)c1Cl (stereo unspecified)	none (no result: IMP-1 inhibitor, VIM-2 inh)
COc1ccc(/C=N/Nc2nncn2N)cc1Br	MsrA act 25 | MsrA act confirm inactive
Cc1ccc(-c2ccnc(=S)[nH]2)cc1	MsrA act 9.4 | MsrA act confirm 6.2
O=C1c2ccccc2C(=O)c2[nH]c(=O)[nH]c21	MsrA act 15.1 | MsrA act confirm inactive
C[C@H](O)[C@@H]1C(=O)N2CCc3c([nH]c4c(-c5ccc6c(c5)OCO6)cccc34)[C@@H]2C[C@@H]1N(C)C(=O)Nc1ccccc1	none (no result: PKA-R1A activ, IMP-1 inhibitor, PKA-R2B act, MsrA act, VIM-2 inh)
CN(C)CCNC(=O)c1cccc(-c2cnc3c(NC=O)cc(-c4ccc(S(C)(=O)=O)cc4)cn23)c1	MsrA act 8.0 (no result: PKA-R1A activ, IMP-1 inhibitor, PKA-R2B act, VIM-2 inh) | MsrA act confirm inactive
CCOc1ccc2nc(NC(=S)N(C)C)sc2c1	MsrA act 8.1 | MsrA act confirm inactive
CCOC(=O)c1cc2nc(OCC)nc(OCC)c2[nH]1	MsrA act 8.7 (no result: IMP-1 inhibitor, VIM-2 inh) | MsrA act confirm inactive
CN(C)CCCNC(=O)c1ccc(-c2nc(-c3ccc(Cl)cc3)cs2)cc1	MsrA act 8.3 | MsrA act confirm inactive
O=C(NCc1ccccc1Cl)[C@H]1CCCN1C(=O)[C@H]1CCCN1C(=O)c1cccs1	MsrA act 9.2 (no result: PKA-R1A activ, IMP-1 inhibitor, PKA-R2B act, VIM-2 inh) | MsrA act confirm inactive
COc1ccccc1CNC(=O)[C@H](CCSC)NC(=O)[C@@H]1Cc2ccccc2CN1	none
CC1CCN(CCCNC(=O)c2ccc3c(=O)n(Cc4ccc(Cl)cc4)c(=S)[nH]c3c2)CC1	MsrA act 8.2 | MsrA act confirm inactive
Cc1cc(C)nc(N/N=C/c2cccc([N+](=O)[O-])c2)n1	MsrA act 10 (no result: PKA-R1A activ, PKA-R2B act) | MsrA act confirm inactive
CCOC(=O)C1=C(COC(=O)CCC(=O)c2ccc(C)cc2)NC(=O)NC1C (stereo unspecified)	none (no result: IMP-1 inhibitor, VIM-2 inh)
O=[N+]([O-])c1ccc(N2CCN(S(=O)(=O)c3ccccc3[N+](=O)[O-])CC2)cc1NCc1cccnc1	none
Cc1cc(NC(=O)c2ccc(Cl)cc2)n(CCOC(=O)c2ccc(Cl)cc2)n1	MsrA act 9.1 | MsrA act confirm inactive
CCSc1oc(-c2ccccc2)nc1S(=O)(=O)c1ccccc1	none
CC(NC(=O)COC(=O)c1ccc([N+](=O)[O-])s1)c1ccccc1 (stereo unspecified)	none
CCc1nn(C(C)C(=O)Nc2cccc(C)c2C)c(=O)c2cc3occc3n12 (stereo unspecified)	MsrA act 8.4 | MsrA act confirm inactive
O=C(OCc1nc2scc(-c3ccccc3)c2c(=O)[nH]1)c1ccco1	none (no result: IMP-1 inhibitor, VIM-2 inh)
Cn1c(=O)c2c(nc(N3CCOCC3)n2CCCNC2=NCCCCC2)n(C)c1=O	none
CCCN1CCN(C(=O)c2noc3c2COc2ccc(C)cc2-3)CC1	MsrA act 8.0 | MsrA act confirm inactive
CCn1nc(C(=O)OCC(=O)Nc2ncc(Cl)c(C)c2Cl)c2ccccc2c1=O	MsrA act 19 | MsrA act confirm inactive
Cc1c(NC(=O)N2CCCCCC2)c(=O)n(-c2ccccc2)n1C	MsrA act 8.4 | MsrA act confirm inactive
Cc1[nH]c(-c2ccc(F)cc2)cc1C(=O)N1CCN(c2ccc(Cl)cc2)CC1	MsrA act 8.3 | MsrA act confirm inactive
O=c1c2cc([N+](=O)[O-])ccc2sn1-c1ccccc1	MsrA act 9.8 (no result: IMP-1 inhibitor, VIM-2 inh) | MsrA act confirm 7.5
O=C(COC(=O)c1ccc([N+](=O)[O-])s1)NNC(=O)c1ccccc1	MsrA act 22.4 (no result: IMP-1 inhibitor, VIM-2 inh, MsrA inhibitor) | MsrA act confirm 9.0
CCc1nnc(N/N=C\c2ccc(OC(C)=O)c(OC)c2)n1N	MsrA act 12 | MsrA act confirm inactive
S=c1[nH]nc(Cc2ccccc2)n1Cc1ccco1	MsrA act 7.7 | MsrA act confirm inactive
Cc1cccc(C)c1NC(=O)C1CCCN1S(=O)(=O)c1ccc2c(c1)n(C)c(=O)c(=O)n2C (stereo unspecified)	none (no result: MsrA inhibitor)
Cc1ccc([C@H]2C[C@H](O)[C@@H](n3cc(COC(=O)c4ccccc4)nn3)CN2Cc2cccs2)cc1	none (no result: IMP-1 inhibitor, VIM-2 inh)
CN1CCN(S(=O)(=O)c2cccc(C(=O)N(Cc3nnc(-c4ccccc4Cl)o3)C3CC3)c2)CC1	MsrA act 7.8 | MsrA act confirm inactive
CSc1oc(-c2ccccc2)nc1S(=O)(=O)c1ccc(C)cc1	MsrA act 8.0 | MsrA act confirm inactive
CCCCOCCCNC(=O)C[C@@H]1C[C@@]2(C(=O)OCC)CCCC=C2N(Cc2ccc(Cl)cc2Cl)C1=O	none (no result: PKA-R1A activ, IMP-1 inhibitor, PKA-R2B act, VIM-2 inh)
COC(=O)c1ccc(NC(=O)C(C)Oc2ccccc2)cc1 (stereo unspecified)	none
Cc1ccc(NC(=S)NCCCN2CCOCC2)cc1C	none
O=C(COC(=O)c1ccc([N+](=O)[O-])s1)NCc1ccc(F)cc1	MsrA act 26.4 | MsrA act confirm 21.9
Clc1ccc(OCCSc2ncccn2)c2ccccc12	none
CCOC(=O)c1ccc(NC(=O)c2c(N)n(Cc3ccccc3)c(=O)[nH]c2=O)cc1	none (no result: IMP-1 inhibitor, VIM-2 inh)
COc1ccc(CC(N)c2csc(NC(=O)c3cc(C(C)(C)C)nn3Cc3ccccc3)n2)cc1 (stereo unspecified)	none (no result: PKA-R1A activ, IMP-1 inhibitor, PKA-R2B act, VIM-2 inh)
COc1ccccc1CNC(=O)C(CCSC)NC(=O)C1CCC(C)CC1 (stereo unspecified)	MsrA act 9.0 | MsrA act confirm inactive
CN(C)c1ncnc2c1ncn2[C@H]1CN(Cc2ccc(Cl)cc2)C[C@@H](CO)O1	none (no result: PKA-R1A activ, IMP-1 inhibitor, PKA-R2B act, VIM-2 inh)
Cc1cn([C@H]2C[C@H](O)[C@@H](CCC(=O)NCCCc3ccccc3)O2)c(=O)[nH]c1=O	none (no result: PKA-R1A activ, IMP-1 inhibitor, PKA-R2B act, VIM-2 inh)
CCCN(Cc1nnc(-c2ccccc2Cl)o1)C(=O)COc1ccc(Cl)cc1	none (no result: IMP-1 inhibitor, VIM-2 inh)
O=C(NCC1COc2ccccc2O1)C1CCC(CNc2c(N3CCCCC3)c(=O)c2=O)CC1 (stereo unspecified)	MsrA act 8.9 (no result: IMP-1 inhibitor, VIM-2 inh) | MsrA act confirm inactive
CN(Cc1cn[nH]c1-c1ccc2c(c1)OCO2)C1CCOCC1	none
NS(=O)(=O)c1ccc(NC(=O)COC(=O)c2ccc([N+](=O)[O-])s2)cc1	MsrA act 28 | MsrA act confirm 12
O=c1c2ccc([N+](=O)[O-])cc2ncn1CCOc1cccc(Br)c1	MsrA act 7.8 | MsrA act confirm inactive
CCc1nnc(NC(=O)CSc2nc(C)c3c(c2C#N)CCCC3)s1	MsrA act 15.0 (no result: MsrA inhibitor) | MsrA act confirm inactive
C#CC(C)(O)C1CC(CC(=O)O)C1(C)C (stereo unspecified)	MsrA act 10.0 (no result: IMP-1 inhibitor, VIM-2 inh, MsrA inhibitor) | MsrA act confirm inactive
C1CCc2nc3c(nc2C1)CCCC3	MsrA act 17.4 | MsrA act confirm inactive
COc1ccc(-c2cn3cc([N+](=O)[O-])ccc3n2)cc1OC	MsrA act 10 | MsrA act confirm inactive
COc1cc(-c2cc(NC=O)c3ncc(-c4ccc(C(C)=O)cc4)n3c2)ccc1O	none (no result: PKA-R1A activ, IMP-1 inhibitor, PKA-R2B act, VIM-2 inh)
